Compounds with a hit are over-represented: about 1.3% of the library has one in this group of screens.
Lipid droplet – inhibitors of hepatocyte lipid droplet formation, primary screen, imaging, high-throughput imaging, BODIPY stain | AID 1656, 2009 | AML12 mouse hepatocytes, oleate lipid droplets | inhibition, % at 6.5 µM | 240,000 compounds, 0.4% hits;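 active = lipid droplet intensity inhibited by at least 50%, with more than 500 cells counted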
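material = mouse AML12 hepatocyte cell line, fixed after treatment | also added = 100 µM oleic acid challenge | doses = compound at 6.5 µM only | schedule = overnight exposure | technique = Image-based BODIPY and DAPI two-channel analysis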
TbMetRS inhib – T. brucei MetRS inhibitors, primary screen, biochemical, luminescence; methionyl-tRNA synthetase (Trypanosoma brucei brucei); purified T. brucei MetRS, ATP depletion, Kinase-Glo luminescence; inhibition, % at 11.9 µM; 360,000 compounds, 0.4% hits;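 active = inhibition above a per-plate cutoff of the control wells' mean inhibition plus 3 SD, cut at about 5.5% in these data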;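 note: 0% = DMSO wells median and 100% = median of wells with control inhibitor compound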
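Material: T. brucei methionyl-tRNA synthetase, purified; reagent: substrates ATP, L-methionine and bulk Escherichia coli tRNA; dosing: 11.9 µM single point; timing: 15 min plus 2 h at 25 °C; detection: luminescence of leftover ATP; evaluation: % inhibition; control set: DMSO-only wells as low control; replicates: singlicate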
HCV NS3 hel inh – inhibitors of HCV NS3 helicase, primary screen, biochemical, Cy5 molecular beacon fluorescence. Hepatitis C virus NS3 helicase. NS3 helicase DNA unwinding. inhibition, % at 10.9 µM. 290,000 compounds, 0.56% hits. AID 1800, 2009;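 active = inhibition above the mean of all tested compounds plus 3 SD, set per campaign, cut at about 35% in these data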;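 note: 0% = DMSO wells and 100% = thioflavine S control wells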
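Measured by: Cy5 fluorescence, 0 and 60 min reads / Assay system: NS3 helicase fragment of HCV / Control set: low DMSO, high thioflavine S at 110 µM / Times: 1 h reaction at 25 °C, ATP-initiated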
core dimer inh – inhibitors of HCV core protein dimerization, primary screen, biochemical, TR-FRET, high-throughput. AID 1899, 2009. 300,000 compounds, 0.33% hits. inhibition, % at 5 µM. TR-FRET GST/Flag-core106 dimerization, 1536-well;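 active = inhibition above the mean of all tested compounds plus 3 SD, set per screening campaign, cut at about 45% in these data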
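assay system = GST-tagged and Flag-tagged HCV core protein residues 1-106 | controls = unlabelled core106 and no-GST-core106 wells | incubation = compound-protein-antibody incubation 4 h at 22.5 °C | probe or stimulus = Eu donor and XL665 acceptor anti-tag antibodies | read-out = % inhibition based on acceptor/donor emission ratio | signal = TR-FRET 671 and 617 nm emission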
Tb MetRS conf – T. brucei MetRS inhibitors, confirmation, biochemical, luminescence | 1,400 compounds, 93% hits | T. brucei MetRS enzyme, luminescence (ATP depletion) | inhibition, % at 11.9 µM | shares compounds with TbMetRS inhib; in the data active = inhibition above about 7%
Jurkat tox – Jurkat T cell cytotoxicity, cytotoxicity control for T. brucei MetRS inhibitor project, luminescence, high throughput; 1,400 compounds, 12% hits; inhibition, % at 8.3 µM; Jurkat cells viability, ATP luminescence; AID 624413, 2012; shares compounds with TbMetRS inhib; in the data active = inhibition above about 15%;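 note: 0% = vehicle and 100% = reference inhibitor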
Tb MetRS inh FP – T. brucei MetRS inhibitors, orthogonal assay for T. brucei MetRS inhibitor project, biochemical, fluorescence polarization; shares compounds with TbMetRS inhib; purified T. brucei MetRS; inhibition, % at 11.9 µM; 1,400 compounds, 44% hits; AID 651607, 2012; in the data active = inhibition above about 17%;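 note: 0% = vehicle wells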
* marks the source's active call; other numbers are inactive results.

Screening O=C(NCc1cccnc1)c1cc(C2CCCCN2S(=O)(=O)c2cccc3cccnc23)on1 (stereo not drawn) returned TbMetRS inhib 0.
O=C(COc1ccc(Br)cc1)NNC(=O)c1ccc(-n2cncn2)c([N+](=O)[O-])c1 was read as TbMetRS inhib 20*, Tb MetRS conf 54*, Jurkat tox 1 and Tb MetRS inh FP 23*.
CN1C(=O)CC2(C)C1=CCc1scnc12 (stereo not drawn) was read as TbMetRS inhib -1.
For Cc1ccc2nc(C3CCN(S(=O)(=O)c4ccc5ccccc5c4)CC3)[nH]c2c1 the results were Lipid droplet 5, TbMetRS inhib 48*, HCV NS3 hel inh -11, core dimer inh 9, Tb MetRS conf 69*, Jurkat tox 4 and Tb MetRS inh FP 36*.
For O=C(N/N=C/c1ccco1)c1cc(-c2ccncc2)nc2ccccc12 the results were Lipid droplet -6, TbMetRS inhib 1 and HCV NS3 hel inh 8.
For c1ccc2c(c1)nc(N1CCOCC1)c1c3ccccc3[nH]c21 the results were TbMetRS inhib 12*, HCV NS3 hel inh -13, core dimer inh -1, Tb MetRS conf 4, Jurkat tox -3 and Tb MetRS inh FP 5.
Screening COc1cccc(NC(=O)C(C#N)Cc2ccncc2)c1 (stereo not drawn) returned TbMetRS inhib 16*, HCV NS3 hel inh 6, core dimer inh -9, Tb MetRS conf 1, Jurkat tox 3 and Tb MetRS inh FP 3.
C#CCN(C)CCCOc1ccc(Cl)cc1Cl was read as Lipid droplet -3, TbMetRS inhib 7.3*, HCV NS3 hel inh -6, core dimer inh -2, Tb MetRS conf 18*, Jurkat tox 6 and Tb MetRS inh FP 3.
`COc1ccc(NC(=O)c2cc(-c3ccco3)nc3ccccc23)cc1` gave TbMetRS inhib 0 and core dimer inh 13.
`Cn1c(SCc2ccccc2)nnc1-c1c[nH]c2ccccc12` gave Lipid droplet 8, TbMetRS inhib 8.3*, HCV NS3 hel inh -4, core dimer inh 6, Tb MetRS conf 19*, Jurkat tox 5 and Tb MetRS inh FP 6.
Screening Cn1c(=O)c(=O)n(C)c2cc(N3CCOCC3)c(NS(=O)(=O)c3ccc(F)c(Cl)c3)cc21 returned Lipid droplet -24, TbMetRS inhib 0, HCV NS3 hel inh -3 and core dimer inh 1.
Screening Cn1cc(C=C2C(=O)OC3(CCCCC3)OC2=O)c2ccccc21 returned Lipid droplet 15, TbMetRS inhib 0, HCV NS3 hel inh 11 and core dimer inh 8.
For O=C(NCC1CCN(Cc2ccccc2)CC1)[C@H]1O[C@@H](n2ccc(=O)[nH]c2=O)[C@H](O)[C@@H]1O the results were TbMetRS inhib 0.
O=C(COC(=O)Cn1cnc2ccccc21)Nc1cccc(S(=O)(=O)N2CCOCC2)c1 was read as Lipid droplet 4, TbMetRS inhib 35*, HCV NS3 hel inh -5, core dimer inh -1, Tb MetRS conf 57*, Jurkat tox 2 and Tb MetRS inh FP 31*.
Screening O=C(CC(=O)Nc1cccc(Cl)c1)N/N=C\c1ccccc1 returned Lipid droplet 0, TbMetRS inhib 36*, HCV NS3 hel inh 17, core dimer inh 1, Tb MetRS conf 82*, Jurkat tox -4 and Tb MetRS inh FP 51*.
CCCCNC(=O)C1C(c2ccc(OC)cc2)=Nc2ccccc2N1C(=O)c1cccnc1 (stereo not drawn) was read as TbMetRS inhib 0.
`CC1=C(C)CC(C(=O)Nc2nccs2)C(C(=O)O)C1` (stereo not drawn) gave Lipid droplet 0, TbMetRS inhib -1, HCV NS3 hel inh 1 and core dimer inh -3.
COc1ccccc1N1CCN(C(=O)C(=O)c2c[nH]c3ccccc23)CC1 was read as Lipid droplet 13, TbMetRS inhib 9.3*, HCV NS3 hel inh 7, core dimer inh 2, Tb MetRS conf 27*, Jurkat tox -2 and Tb MetRS inh FP 4.
`CC(C)c1ccc2[nH]c3nc(SCC(=O)NC4CC4)nnc3c2c1` gave Lipid droplet -22, TbMetRS inhib -1, HCV NS3 hel inh -20 and core dimer inh 8.
`O=C1CC(c2ccc(F)cc2)CC2=C1C(c1ccc([N+](=O)[O-])o1)Nc1ccccc1N2` (stereo not drawn) gave Lipid droplet 17, TbMetRS inhib 6.9*, HCV NS3 hel inh -2, core dimer inh 3, Tb MetRS conf 1, Jurkat tox 3 and Tb MetRS inh FP 1.
Screening O=C(NCc1nc2ncc(Br)cc2[nH]1)c1ccccc1 returned TbMetRS inhib 6.8*, HCV NS3 hel inh -8, core dimer inh 4, Tb MetRS conf 16*, Jurkat tox 1 and Tb MetRS inh FP 8.
Screening O=C(COC(=O)CCCOc1ccc(Cl)cc1Cl)Nc1cccc(Cl)c1 returned TbMetRS inhib 31*, HCV NS3 hel inh -1, core dimer inh 1, Tb MetRS conf 45*, Jurkat tox 1 and Tb MetRS inh FP 49*.
For CC(=O)Nc1ccc(C(=O)OCCc2ccccc2)cc1 the results were Lipid droplet 1, TbMetRS inhib 0, HCV NS3 hel inh -2 and core dimer inh -12.
Cc1ccc2[nH]c3c(NCc4ccco4)ncnc3c2c1 was read as TbMetRS inhib 45*, HCV NS3 hel inh 3, core dimer inh 1, Tb MetRS conf 54*, Jurkat tox 28* and Tb MetRS inh FP 26*.
O=C(CN1CCSC1=NCc1ccccc1)c1ccc(Cl)c(Cl)c1 was read as Lipid droplet -11, TbMetRS inhib 61*, HCV NS3 hel inh -17, core dimer inh -4, Tb MetRS conf 83*, Jurkat tox 3 and Tb MetRS inh FP 67*.
Screening CC(C)OC(=O)c1cc(-c2ccc(C=O)o2)ccc1Cl returned Lipid droplet -1, TbMetRS inhib 0, HCV NS3 hel inh 24 and core dimer inh 25.
For N=c1c(C(=O)NCc2ccc(F)cc2)cc2c(=O)n3ccccc3nc2n1Cc1ccco1 the results were Lipid droplet -1, TbMetRS inhib 0, HCV NS3 hel inh 12 and core dimer inh 29.
